According to ChEMBL document CHEMBL1157473, “Identification of 4-benzylamino-2-[(4-morpholin-4-ylphenyl)amino]pyrimidine-5-carboxamide derivatives as potent and orally bioavailable STAT6 inhibitors” (Bioorg Med Chem, 2008):

test system: not listed separately; experiment: Dissociation constant, pKa of the compound; format: physicochemical; details: not given

**Q.** For Oc1ccccc1Cl [2-CHLOROPHENOL], which pKa is on record?
**A.** 9.13

**Q.** With Oc1c(Cl)cccc1Cl [2,6-DICHLOROPHENOL] as the compound, how does the pKa read?
**A.** 7.15

test system: not listed separately; experiment: Volume of distribution in BALB/c mouse at 1 mg/kg, iv; format: ADME, organism-based; set-up: dose 1 mg/kg, route intravenous; details: in vivo
Procedure, shortened: (§1)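 Overnight-fasted 8-week-old female Balb/c mice were given 1 mg/kg by tail-vein injection at 10 mL/kg, in a Cremophor EL/saline-based vehicle. Plasma was extracted by solid-phase extraction and analysed by HPLC-MS-MS.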

**Q.** For NC(=O)c1cnc(Nc2ccc(N3CCOCC3)cc2)nc1NCc1ccccc1, which Vd is on record?
**A.** 3.91 L/kg

**Q.** With NC(=O)c1cnc(NCCc2cc(Cl)c(O)c(Cl)c2)nc1NCc1ccccc1 as the compound, how does the Vd read?
**A.** 0.931 L/kg

test system: not listed separately; experiment: Oral bioavailability in BALB/c mouse at 10 mg/kg; format: ADME, organism-based; details: in vivo
Procedure, shortened: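 Oral dose of 10 mg/kg in 0.5% methylcellulose (10 mL/kg) to overnight-fasted 8-week-old female Balb/c mice, against a 1 mg/kg iv dose. Blood was sampled from the vena cava at 0.25 to 24 h. Plasma was assayed by solid-phase extraction and HPLC-MS-MS.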

**Q.** For NC(=O)c1cnc(NCCc2cc(Cl)c(O)c(Cl)c2)nc1NCc1ccccc1, which bioavailability is on record?
**A.** 1%

test system: not listed separately; experiment: Oral bioavailability in BALB/c mouse at 3 mg/kg; format: ADME, organism-based; details: in vivo
Procedure, shortened: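 Mice were 8-week-old female Balb/c, fasted overnight, given 3 mg/kg po in 0.5% methylcellulose (10 mL/kg), with 1 mg/kg iv as reference. Vena cava blood was collected at 0.25 to 24 h. Plasma was extracted by solid-phase extraction and quantified by HPLC-MS-MS.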

**Q.** Which bioavailability does the source give for NC(=O)c1cnc(Nc2ccc(N3CCOCC3)cc2)nc1NCc1ccccc1 here?
**A.** 30%

test system: not listed separately; experiment: Clearance in BALB/c mouse at 1 mg/kg, iv; format: ADME, organism-based; set-up: dose 1 mg/kg, route intravenous; details: in vivo; procedure, shortened: as §1

**Q.** For NC(=O)c1cnc(Nc2ccc(N3CCOCC3)cc2)nc1NCc1ccccc1, which clearance is on record?
**A.** 59.6 mL/min/kg

**Q.** Which clearance does the source give for NC(=O)c1cnc(NCCc2cc(Cl)c(O)c(Cl)c2)nc1NCc1ccccc1 here?
**A.** 168 mL/min/kg

test system: not listed separately; experiment: Half life in BALB/c mouse at 1 mg/kg, iv; format: ADME, organism-based; set-up: dose 1 mg/kg, route intravenous; details: in vivo; procedure, shortened: as §1

**Q.** With NC(=O)c1cnc(Nc2ccc(N3CCOCC3)cc2)nc1NCc1ccccc1 as the compound, how does the half-life read?
**A.** 45.6 min

**Q.** Which half-life does the source give for NC(=O)c1cnc(NCCc2cc(Cl)c(O)c(Cl)c2)nc1NCc1ccccc1 here?
**A.** 3.6 min

target: T1, Signal transducer and activator of transcription 6 (Homo sapiens, UniProt P42226); experiment: Inhibition of STAT6 activation in FW4 reporter cells; format: cell-based; details: not given
T1 sequence (P42226 whole entry): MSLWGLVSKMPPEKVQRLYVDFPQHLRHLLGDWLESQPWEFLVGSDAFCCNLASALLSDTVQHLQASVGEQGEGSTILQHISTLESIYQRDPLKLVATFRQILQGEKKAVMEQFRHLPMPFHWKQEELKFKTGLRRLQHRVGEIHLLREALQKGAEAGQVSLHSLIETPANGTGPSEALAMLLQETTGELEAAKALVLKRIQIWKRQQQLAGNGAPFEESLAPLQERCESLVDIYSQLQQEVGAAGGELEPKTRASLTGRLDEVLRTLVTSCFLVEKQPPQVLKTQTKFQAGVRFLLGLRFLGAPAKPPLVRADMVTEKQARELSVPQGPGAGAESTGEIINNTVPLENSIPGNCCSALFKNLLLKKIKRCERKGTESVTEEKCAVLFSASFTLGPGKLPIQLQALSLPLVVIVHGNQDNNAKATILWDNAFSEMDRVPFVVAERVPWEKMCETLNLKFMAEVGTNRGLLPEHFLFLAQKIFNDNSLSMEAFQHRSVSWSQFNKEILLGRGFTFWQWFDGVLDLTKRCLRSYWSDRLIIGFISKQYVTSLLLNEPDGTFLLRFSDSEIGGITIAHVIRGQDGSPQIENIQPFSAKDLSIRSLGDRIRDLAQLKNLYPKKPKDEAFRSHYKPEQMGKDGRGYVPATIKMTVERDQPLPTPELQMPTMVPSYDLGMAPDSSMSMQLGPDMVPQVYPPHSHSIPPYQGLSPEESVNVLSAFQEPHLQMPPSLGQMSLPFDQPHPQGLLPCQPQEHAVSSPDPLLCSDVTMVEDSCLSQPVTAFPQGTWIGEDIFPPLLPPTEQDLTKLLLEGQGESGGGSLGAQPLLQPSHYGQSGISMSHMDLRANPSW

**Q.** With NC(=O)c1cnc(Nc2ccc(N3CCOCC3)cc2)nc1NCc1cccc(C(F)(F)F)c1 as the compound, how does the IC50 read?
**A.** 130 nM

**Q.** Which IC50 does the source give for NC(=O)c1cnc(Nc2ccc(N3CCOCC3)cc2)nc1NCc1ccc(F)cc1 here?
**A.** 650 nM

**Q.** For NC(=O)c1cnc(Nc2ccc(N3CCOCC3)cc2)nc1NCc1cccc(F)c1F, which IC50 is on record?
**A.** 2.1 nM

**Q.** For NC(=O)c1cnc(Nc2ccc(N3CCOCC3)cc2)nc1NCc1ccccc1[N+](=O)[O-], which IC50 is on record?
**A.** 38 nM

**Q.** With NC(=O)c1cnc(Nc2ccc(N3CCOCC3)cc2)nc1NCc1cc(F)cc(F)c1 as the compound, how does the IC50 read?
**A.** 5.5 nM

**Q.** Which IC50 does the source give for NC(=O)c1cnc(Nc2ccc(N3CCOCC3)cc2)nc1NCc1c(F)cccc1F here?
**A.** 2.2 nM

**Q.** For NC(=O)c1cnc(Nc2ccc(N3CCOCC3)cc2)nc1NCc1ccccc1C(F)(F)F, which IC50 is on record?
**A.** 25 nM

**Q.** For COc1ccccc1CNc1nc(Nc2ccc(N3CCOCC3)cc2)ncc1C(N)=O, which IC50 is on record?
**A.** 8.2 nM

**Q.** Which IC50 does the source give for NC(=O)c1cnc(Nc2ccc(N3CCOCC3)cc2)nc1NCc1cccc(F)c1 here?
**A.** 1.8 nM

**Q.** With NC(=O)c1cnc(Nc2ccc(N3CCOCC3)cc2)nc1NCc1cc(F)cc(F)c1F as the compound, how does the IC50 read?
**A.** 1.8 nM

**Q.** With CN1CCN(c2ccc(Nc3ncc(C(N)=O)c(NCc4ccccc4)n3)cc2)CC1 as the compound, how does the IC50 read?
**A.** 6.2 nM

**Q.** Which IC50 does the source give for NC(=O)c1cnc(Nc2ccc(N3CCOCC3)cc2)nc1NCc1cc(F)ccc1F here?
**A.** 1.6 nM

**Q.** With NC(=O)c1cnc(Nc2ccc(N3CCOCC3)cc2)nc1NCc1ccccc1O as the compound, how does the IC50 read?
**A.** 22 nM

**Q.** Which IC50 does the source give for NC(=O)c1cnc(Nc2ccc(N3CCOCC3)cc2)nc1NCc1cccc(O)c1 here?
**A.** 19 nM

**Q.** For NC(=O)c1cnc(Nc2ccc(CCO)cc2)nc1NCc1ccccc1, which IC50 is on record?
**A.** 95 nM

**Q.** For CSc1ccccc1CNc1nc(Nc2ccc(N3CCOCC3)cc2)ncc1C(N)=O, which IC50 is on record?
**A.** 23 nM

**Q.** Which IC50 does the source give for CC(=O)Nc1ccccc1CNc1nc(Nc2ccc(N3CCOCC3)cc2)ncc1C(N)=O here?
**A.** 5200 nM

**Q.** Which IC50 does the source give for Cc1ccccc1CNc1nc(Nc2ccc(N3CCOCC3)cc2)ncc1C(N)=O here?
**A.** 11 nM

**Q.** With NC(=O)c1cnc(Nc2ccc(N3CCC(O)C3)cc2)nc1NCc1ccccc1 (stereo not drawn) as the compound, how does the IC50 read?
**A.** 98 nM

**Q.** For NC(=O)c1cnc(Nc2ccc(N3CCOCC3)cc2)nc1NCc1ccccc1Cl, which IC50 is on record?
**A.** 7.9 nM

**Q.** For NC(=O)c1cnc(Nc2ccc(N3CCC(O)CC3)cc2)nc1NCc1ccccc1, which IC50 is on record?
**A.** 16 nM

**Q.** With CS(=O)(=O)c1ccccc1CNc1nc(Nc2ccc(N3CCOCC3)cc2)ncc1C(N)=O as the compound, how does the IC50 read?
**A.** 2000 nM

**Q.** For NC(=O)c1cnc(Nc2ccc(N3CCOCC3)cc2)nc1NCc1ccccc1F, which IC50 is on record?
**A.** 1.4 nM

**Q.** With NC(=O)c1cnc(Nc2ccc(N3CCOCC3)cc2)nc1NCc1ccccc1N as the compound, how does the IC50 read?
**A.** 310 nM

**Q.** With COc1cccc(CNc2nc(Nc3ccc(N4CCOCC4)cc3)ncc2C(N)=O)c1 as the compound, how does the IC50 read?
**A.** 25 nM

**Q.** Which IC50 does the source give for NC(=O)c1cnc(Nc2ccc(N3CCOCC3)cc2)nc1NCc1cccc(Cl)c1 here?
**A.** 36 nM

**Q.** Which IC50 does the source give for NC(=O)c1cnc(Nc2ccc(CCCO)cc2)nc1NCc1ccccc1 here?
**A.** 81 nM

**Q.** Which IC50 does the source give for NC(=O)c1cnc(NCCc2cc(Cl)c(O)c(Cl)c2)nc1NCc1ccccc1 here?
**A.** 61 nM

**Q.** With NC(=O)c1cnc(Nc2ccc(N3CCCCC3)cc2)nc1NCc1ccccc1 as the compound, how does the IC50 read?
**A.** 120 nM

**Q.** For NC(=O)c1cnc(Nc2ccc(N3CCNCC3)cc2)nc1NCc1ccccc1, which IC50 is on record?
**A.** 7 nM

**Q.** Which IC50 does the source give for NC(=O)c1cnc(Nc2ccc(N3CCCC3)cc2)nc1NCc1ccccc1 here?
**A.** 650 nM

**Q.** With CN1CCC(c2ccc(Nc3ncc(C(N)=O)c(NCc4ccccc4)n3)cc2)CC1 as the compound, how does the IC50 read?
**A.** 17 nM

**Q.** For NC(=O)c1cnc(Nc2ccc(N3CCOCC3)cc2)nc1NCc1ccc(F)cc1F, which IC50 is on record?
**A.** 310 nM
